Data reported in ChEMBL document CHEMBL3588757, “Structure-based design, synthesis and biological testing of piperazine-linked bis-epipodophyllotoxin etoposide analogs” (Bioorg Med Chem, 2015).

Key:
M14 = assay: Cytotoxicity against human M14 cells assessed as cell growth at 5 uM by SRB assay; format: functional; conditions: read-out: Activity
BT-549 = assay: Cytotoxicity against human BT549 cells by SRB assay; format: functional
NCI-H522 [1] = assay: Cytotoxicity against human NCI-H522 cells assessed as cell growth at 0.005 uM by SRB assay; format: functional; conditions: read-out: Activity
NCI-H226 [2] = assay: Cytotoxicity against human NCI-H226 cells assessed as cell growth at 0.05 uM by SRB assay; format: functional; conditions: read-out: Activity
ACHN [3] = assay: Cytotoxicity against human ACHN cells assessed as cell growth at 0.005 uM by SRB assay; format: functional; conditions: read-out: Activity
NCI-H522 [4] = assay: Cytotoxicity against human NCI-H522 cells assessed as cell growth at 50 uM by SRB assay; format: functional; conditions: read-out: Activity
OVCAR-5 = assay: Cytotoxicity against human OVCAR5 cells assessed as cell growth at 50 uM by SRB assay; format: functional; conditions: read-out: Activity
RPMI-8226 [5] = assay: Cytotoxicity against human RPMI8226 cells assessed as cell growth at 5 uM by SRB assay; format: functional; conditions: read-out: Activity
RXF 393 [6] = assay: Cytotoxicity against human RXF393 cells assessed as cell growth at 5 uM by SRB assay; format: functional; conditions: read-out: Activity
OVCAR-4 [7] = assay: Cytotoxicity against human OVCAR4 cells assessed as cell growth at 5 uM by SRB assay; format: functional; conditions: read-out: Activity
ACHN [8] = assay: Cytotoxicity against human ACHN cells assessed as cell growth at 0.05 uM by SRB assay; format: functional; conditions: read-out: Activity
UACC-62 [9] = assay: Cytotoxicity against human UACC62 cells assessed as cell growth at 50 uM by SRB assay; format: functional; conditions: read-out: Activity
IGROV-1 [10] = assay: Cytotoxicity against human IGROV1 cells assessed as cell growth at 50 uM by SRB assay; format: functional; conditions: read-out: Activity
OVCAR-4 [11] = assay: Cytotoxicity against human OVCAR4 cells assessed as cell growth at 50 uM by SRB assay; format: functional; conditions: read-out: Activity
[12] = Cytotoxicity against etoposide-resistant human K/VP.5 cells assessed as cell growth inhibition after 72 hrs by MTS assay; format: functional, cell-based; conditions: K/VP.5, 72 h
Summary of the method: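 K/VP.5 cells are a K562-derived subline, 26-fold etoposide-resistant, with decreased topoisomerase IIα mRNA and protein. Cells were grown in suspension in αMEM with 10% fetal calf serum. Drugs were given from DMSO stocks, with final DMSO typically 0.4% or less. Read-out was MTS absorbance after 72 h. Typically nine concentrations were run in duplicate on two days. IC50 came from a four-parameter logistic fit.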

SF-295 [13] = assay: Cytotoxicity against human SF295 cells assessed as cell growth at 0.005 uM by SRB assay; format: functional; conditions: read-out: Activity
HCC 2998 = assay: Cytotoxicity against human HCC2998 cells assessed as cell growth at 50 uM by SRB assay; format: functional; conditions: read-out: Activity
Summary of the method: (§1)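 Measured in the NCI-60 human tumour cell line panel using five-dose testing. Growth was recorded at each dose for each cell line, and a GI50 was derived for each line.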

KM12 = assay: Cytotoxicity against human KM12 cells assessed as cell growth at 5 uM by SRB assay; format: functional; conditions: read-out: Activity
786-0 [14] = assay: Cytotoxicity against human 786-0 cells assessed as cell growth at 0.05 uM by SRB assay; format: functional; conditions: read-out: Activity
SF-268 = assay: Cytotoxicity against human SF268 cells assessed as cell growth at 5 uM by SRB assay; format: functional; conditions: read-out: Activity
786-0 [15] = assay: Cytotoxicity against human 786-0 cells assessed as cell growth at 0.005 uM by SRB assay; format: functional; conditions: read-out: Activity
SK-MEL-2 [16] = assay: Cytotoxicity against human SK-MEL-2 cells assessed as cell growth at 0.005 uM by SRB assay; format: functional; conditions: read-out: Activity
OVCAR-3 [17] = assay: Cytotoxicity against human OVCAR3 cells by SRB assay; format: functional
Summary of the method: (§2)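 NCI-60 panel screen; 5-dose testing giving GI50 per cell line, plus a single 10 µM one-dose test. Method details not given beyond the NCI screen.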

RPMI-8226 [18] = assay: Cytotoxicity against human RPMI8226 cells assessed as cell growth at 0.5 uM by SRB assay; format: functional; conditions: read-out: Activity
SK-OV-3 = assay: Cytotoxicity against human SKOV3 cells assessed as cell growth at 5 uM by SRB assay; format: functional; conditions: read-out: Activity
MCF7 = assay: Cytotoxicity against human MCF7 cells assessed as cell growth at 0.05 uM by SRB assay; format: functional; conditions: read-out: Activity
COLO 205 = assay: Cytotoxicity against human COLO205 cells assessed as cell growth at 0.05 uM by SRB assay; format: functional; conditions: read-out: Activity
OVCAR-8 = assay: Cytotoxicity against human OVCAR8 cells assessed as cell growth at 0.05 uM by SRB assay; format: functional; conditions: read-out: Activity
ACHN [19] = assay: Cytotoxicity against human ACHN cells by SRB assay; format: functional
ACHN [20] = assay: Cytotoxicity against human ACHN cells assessed as cell growth at 50 uM by SRB assay; format: functional; conditions: read-out: Activity
SF-295 [21] = assay: Cytotoxicity against human SF295 cells assessed as cell growth at 50 uM by SRB assay; format: functional; conditions: read-out: Activity
SK-MEL-2 [22] = assay: Cytotoxicity against human SK-MEL-2 cells by SRB assay; format: functional; summary of the method: as §2
RXF 393 [23] = assay: Cytotoxicity against human RXF393 cells assessed as cell growth at 0.5 uM by SRB assay; format: functional; conditions: read-out: Activity
OVCAR-3 [24] = assay: Cytotoxicity against human OVCAR3 cells assessed as cell growth at 0.005 uM by SRB assay; format: functional; conditions: read-out: Activity
RPMI-8226 [25] = assay: Cytotoxicity against human RPMI8226 cells by SRB assay; format: functional; summary of the method: as §2
U-251 [26] = assay: Cytotoxicity against human U251 cells assessed as cell growth at 0.5 uM by SRB assay; format: functional; conditions: read-out: Activity
U-251 [27] = assay: Cytotoxicity against human U251 cells by SRB assay; format: functional; summary of the method: as §2
IGROV-1 [28] = assay: Cytotoxicity against human IGROV1 cells assessed as cell growth at 0.5 uM by SRB assay; format: functional; conditions: read-out: Activity; summary of the method: as §1
U-251 [29] = assay: Cytotoxicity against human U251 cells assessed as cell growth at 0.005 uM by SRB assay; format: functional; conditions: read-out: Activity
NCI-H226 [30] = assay: Cytotoxicity against human NCI-H226 cells assessed as cell growth at 5 uM by SRB assay; format: functional; conditions: read-out: Activity
SR = assay: Cytotoxicity against human SR cells assessed as cell growth at 5 uM by SRB assay; format: functional; conditions: read-out: Activity
UACC-62 [31] = assay: Cytotoxicity against human UACC62 cells assessed as cell growth at 0.5 uM by SRB assay; format: functional; conditions: read-out: Activity
[32] = read-out: LC50 (the source's name)
[33] = read-out: pLC50 (the source's name) (converted)

SMILES: COc1cc([C@@H]2c3cc4c(cc3[C@@H](NC(=O)CN3CCN(CCCCCCN5CCN(CC(=O)N[C@@H]6c7cc8c(cc7[C@@H](c7cc(OC)c(O)c(OC)c7)[C@H]7C(=O)OC[C@@H]76)OCO8)CC5)CC3)[C@H]3COC(=O)[C@H]23)OCO4)cc(OC)c1O
- growth at 5 µM (M14): 35%
- GI50 (BT-549; read-out: GI50): 0.757 µM
- CC50 (BT-549; [32]): > 50 µM
- TGI (BT-549; read-out: TGI): 4.24 µM
- GI50 (BT-549; read-out: pGI50 (converted)): 0.759 µM
- CC50 (BT-549; [33]): > 50.1 µM
- TGI (BT-549; read-out: pTGI (converted)): 4.27 µM
- growth at 0.005 µM (NCI-H522 [1]): 99%
- growth at 0.05 µM (NCI-H226 [2]): 87%
- growth at 0.005 µM (ACHN [3]): 94%
- growth at 50 µM (NCI-H522 [4]): -16%
- growth at 50 µM (OVCAR-5): 10%
- growth at 5 µM (RPMI-8226 [5]): -1%
- growth at 5 µM (RXF 393 [6]): 66%
- growth at 5 µM (OVCAR-4 [7]): 64%
- growth at 0.05 µM (ACHN [8]): 98%
- growth at 50 µM (UACC-62 [9]): -5%
- growth at 50 µM (IGROV-1 [10]): 47%
- growth at 50 µM (OVCAR-4 [11]): 21%
- IC50 [12]: 0.88 µM
- growth at 0.005 µM (SF-295 [13]): 90%
- growth at 50 µM (HCC 2998): -10%
- growth at 5 µM (KM12): 46%
- growth at 0.05 µM (786-0 [14]): 96%
- growth at 5 µM (SF-268): 20%
- growth at 0.005 µM (786-0 [15]): 89%
- growth at 0.005 µM (SK-MEL-2 [16]): 102%
- GI50 (OVCAR-3 [17]; read-out: GI50): 8.92 µM
- CC50 (OVCAR-3 [17]; [32]): > 50 µM
- TGI (OVCAR-3 [17]; read-out: TGI): > 50 µM
- GI50 (OVCAR-3 [17]; read-out: pGI50 (converted)): 8.91 µM
- CC50 (OVCAR-3 [17]; [33]): > 50.1 µM
- TGI (OVCAR-3 [17]; read-out: pTGI (converted)): > 50.1 µM
- growth at 0.5 µM (RPMI-8226 [18]): 67%
- growth at 5 µM (SK-OV-3): 44%
- growth at 0.05 µM (MCF7): 77%
- growth at 0.05 µM (COLO 205): 99%
- growth at 0.05 µM (OVCAR-8): 108%
- GI50 (ACHN [19]; read-out: GI50): 22.3 µM
- CC50 (ACHN [19]; [32]): > 50 µM
- TGI (ACHN [19]; read-out: TGI): > 50 µM
- GI50 (ACHN [19]; read-out: pGI50 (converted)): 22.4 µM
- CC50 (ACHN [19]; [33]): > 50.1 µM
- TGI (ACHN [19]; read-out: pTGI (converted)): > 50.1 µM
- growth at 50 µM (ACHN [20]): 37%
- growth at 50 µM (SF-295 [21]): 1%
- GI50 (SK-MEL-2 [22]; read-out: GI50): 11.3 µM
- CC50 (SK-MEL-2 [22]; [32]): > 50 µM
- TGI (SK-MEL-2 [22]; read-out: TGI): 35.5 µM
- GI50 (SK-MEL-2 [22]; read-out: pGI50 (converted)): 11.2 µM
- CC50 (SK-MEL-2 [22]; [33]): > 50.1 µM
- TGI (SK-MEL-2 [22]; read-out: pTGI (converted)): 35.5 µM
- growth at 0.5 µM (RXF 393 [23]): 91%
- growth at 0.005 µM (OVCAR-3 [24]): 110%
- GI50 (RPMI-8226 [25]; read-out: GI50): 0.89 µM
- CC50 (RPMI-8226 [25]; [32]): > 50 µM
- TGI (RPMI-8226 [25]; read-out: TGI): 4.9 µM
- GI50 (RPMI-8226 [25]; read-out: pGI50 (converted)): 0.891 µM
- CC50 (RPMI-8226 [25]; [33]): > 50.1 µM
- TGI (RPMI-8226 [25]; read-out: pTGI (converted)): 4.9 µM
- growth at 0.5 µM (U-251 [26]): 76%
- GI50 (U-251 [27]; read-out: GI50): 1.56 µM
- CC50 (U-251 [27]; [32]): > 50 µM
- TGI (U-251 [27]; read-out: TGI): 25.1 µM
- GI50 (U-251 [27]; read-out: pGI50 (converted)): 1.55 µM
- CC50 (U-251 [27]; [33]): > 50.1 µM
- TGI (U-251 [27]; read-out: pTGI (converted)): 25.1 µM
- growth at 0.5 µM (IGROV-1 [28]): 89%
- growth at 0.005 µM (U-251 [29]): 102%
- growth at 5 µM (NCI-H226 [30]): 52%
- growth at 5 µM (SR): 6%
- growth at 0.5 µM (UACC-62 [31]): 70%
